From ChEMBL document CHEMBL4513216, “Probing the Open Global Health Chemical Diversity Library for Multistage-Active Starting Points for Next-Generation Antimalarials” (ACS Infect Dis, 2020)

Test: Toxicity liver stage against HepG2, at 10uM
Format: cell-based
Design: test concentration 10 uM, cell line HepG2-A16-CD81EGFP
Conditions: human, HepG2-A16-CD81EGFP cells; read-out: INHIBITION
Outline: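 Uninfected HepG2-A16-CD81EGFP cells, 3 × 10^3 per well, 1536-well, plated on prespotted compound at 10 μM final, parasite-free screening media added to match infected plates; puromycin 10 μM positive, DMSO 0.5% negative; run in parallel with 48 h PbLuc assay at 37 °C, 5% CO2; viability by CellTiter-Glo luminescence, normalized to controls.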

SMILES | cytotoxicity at 10 µM [%]
CCn1cc(CN2CCC(CN3CCCCC3)CC2)cc1C#N | -5.77
CN(CCC(O)c1ccccc1)c1cc(C2CC2)ncn1 (centres undefined) | -141
COCCNCC1(O)CCCN(Cc2ccc(F)c(F)c2)C1=O (centres undefined) | 3.93
O=C(CCCn1cncn1)N1CCC2(CCCN(CC3CC3)C2=O)C1 (centres undefined) | -0.611
CCc1cc(N2C[C@H](C3CC3)[C@@H](N)C2)nc(N2CCOCC2)n1 | -1.47
N#Cc1cccc(N2CCC3(CCC(=O)N(CC4CCCO4)C3)CC2)n1 (centres undefined) | 4.11
CC(C)[C@H]1CN(Cc2ccncc2)C[C@@H]1NC(=O)C1(C#N)CCOCC1 | -4.81
CC(C)n1cnnc1CCNCc1cn(CCC(N)=O)c2ccccc12 | -3.81
CCNc1ncc(C(=O)N2Cc3nc(C)[nH]c(=O)c3C2)cn1 | -2.19
C/C(=C\c1ccco1)CN(C)C(C)Cc1ccccn1 (centres undefined) | 1.89
O=C1O[C@@H]2CN(Cc3ccccc3)C[C@@H]2N1CCCN1CCOCC1 | -1.18
c1cnn(Cc2nnc(C3CCN(C4CCOCC4)CC3)n2C2CC2)c1 | -15.2
CC(=O)NCCC1CCCCN1S(=O)(=O)c1cccc(C#N)c1 (centres undefined) | -10.8
CCn1c(Cn2cncn2)nnc1C1CCN(Cc2ccc(C)o2)CC1 | -12.9
COCc1cn([C@@H]2c3ccccc3C3(CCNCC3)[C@H]2O)nn1 | 1.2
CSCCC(=O)N1CCC(Oc2cc(C)ccc2F)(C(=O)O)CC1 | -6.02
O=C(c1coc(COc2cccc(F)c2)n1)N1CC[C@H](O)[C@@H](O)C1 | -11
CN(C(=O)C1CCCCC1)[C@@H]1CCC[C@@H](N2CCOCC2)[C@@H]1O | -6.33
O=C(CN1CCOC(Cn2cccn2)C1)NCCc1cccs1 (centres undefined) | -11.3
CC(C)n1ncc2cc(NC(=O)N3CCC(C(N)=O)C3)cnc21 (centres undefined) | -1.85
Cc1cccc(OCCNC(=O)CN2CCCC2c2noc(C)n2)c1 (centres undefined) | -8.6
CCc1nc(C2CCCN2C(=O)c2cc3c(s2)CCC3)no1 (centres undefined) | -5.86
Cc1nc2n(n1)CC(NCC(=O)Nc1cc(C)on1)CC2 (centres undefined) | -12.8
O=C(CCc1nc(-c2ccccn2)no1)N1CCCC1c1ccsc1 (centres undefined) | -14.6
c1ccc(-n2ccc(CN3CCOC(Cn4cncn4)C3)n2)cc1 (centres undefined) | 0.561
CC(NC(=O)NCCCc1n[nH]c(N)c1C#N)c1ccc(Cl)cc1 (centres undefined) | -12.5
Cc1cn2nc(N3CCN(Cc4cc(C)on4)CC3)sc2n1 | -12.1

SMILES | cytotoxicity at 10 µM [%]
c1cnnc(N2CCCC2CNc2cnc3ccccc3n2)c1 (centres undefined) | 1.53
CCOCC(O)CN1CCN(C(=O)c2cnc3n[nH]c(C)c3c2)CC1 (centres undefined) | -7.69
COc1ccc(Cl)cc1C(=O)N1CCCC(n2nc(C)nc2C)C1 (centres undefined) | -4.53
COc1ccc(C2CCCN2C(=O)c2csc(NC(C)=O)n2)cc1 (centres undefined) | -5.82
CC(NC(=O)Nc1cccnc1N1CCCC1)c1nncn1C (centres undefined) | -10.1
COc1cccc(CCC(=O)N2CCCC(n3cc(C)cn3)C2)c1 (centres undefined) | 4.28
CCn1cc(CN2CCCN(C(=O)Cc3ccc(C)nc3)CC2)cn1 | -3.87
OCC1CCCN1c1cc(N2CCN(c3ccccn3)CC2)ncn1 (centres undefined) | 3.97
Cc1occc1C(=O)N1CCc2c(CNS(C)(=O)=O)cncc2C1 | 8.68
O=C1CCCN1Cc1nnn2c1CN(c1cccnc1)CCC2 | 3.48
CCOCC1CN(C(=O)c2cnccn2)Cc2cnn(CC3CC3)c21 (centres undefined) | -69.6
COc1cc(COCC2CCN(Cc3ccccn3)CC2)cc(OC)c1 | -3.36
CC(=O)NCC(=O)N1CCOC2(CCCN(c3cccnc3)C2)C1 (centres undefined) | -12.8
Cc1noc(C)c1CN1CC[C@H]2[C@@H]1CCC(=O)N2CC1CCOCC1 | -1.38
c1cncc(CN2CCC(c3ccc4c(c3)OCO4)CC2)c1 | -0.415
CS(=O)(=O)NC[C@]12COC[C@H]1CN(CC1CCCC1)C2 | 1.52
COCC1CC2(CCN(C(=O)c3cc(C)oc3C)CC2)CN1C(C)C (centres undefined) | -11.4
Cn1cc(C[C@H]2[C@H](O)CCN2CC2CCOCC2)cn1 | -65.7
O=C(c1cocn1)N1C[C@@H]2CN(CC3CC3)CCO[C@@H]2C1 | -2.29
CN(C)C(=O)N1Cc2ncn(C)c2C(COCC2CCOCC2)C1 (centres undefined) | -69.9
CC(=O)NCC(=O)N1CCN(CCN(C)C)c2ncccc2C1 | -104
O=C(O)c1c(-c2cccnc2)ncc2c1CCN(Cc1cccnc1)C2 | -3.14
NC(=O)COc1ccc(CNCc2ccc(F)cc2F)cc1 | -14.4
COc1ccc(CC(=O)N2Cc3nccn3CC(CN(C)C)C2)cc1 (centres undefined) | -116
O=C(C1CC=CC1)N1CCc2c(COCc3ccncc3)cncc2C1 | -7.79
O=C1CO[C@@H]2CN(Cc3ccsc3)C[C@H]2N1Cc1ccncc1 | -73
O=C(NC[C@H]1OC[C@@H]2CCN(Cc3ccco3)C[C@@H]21)c1ccnnc1 | -143
